Compound activity: PubChem BioAssay, several laboratories
This is one part of a sample in which hits are shown more often than they occur.
S1P4 agonist: S1P4 receptor agonists, primary screen, cell-based; 0.35% of 220,000 active; Sphingosine 1-phosphate receptor 4 (Homo sapiens), O95977; S1P4-expressing cell line, agonist reporter assay; activation, % at 4.98 µM; in the data active = activation above about 11%;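 also: 0% = DMSO vehicle and 100% = reference agonist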
Lmaj promast: Leishmania major promastigote growth inhibition, primary screen | Leishmania major promastigotes, resazurin fluorescence viability | inhibition, % at 10 µM | 9% of 200,000 active | AID 1063, 2008; in the data active = inhibition above about 50%;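 also: promastigotes grown with compound for 44 hours at 28 °C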
S1P4 antag: S1P4 receptor antagonists, primary screen, cell-based | Sphingosine 1-phosphate receptor 4 (Homo sapiens), O95977 | S1P4-expressing cells, antagonist mode, reporter read-out | inhibition, % at 4.98 µM | 0.26% of 220,000 active; in the data active = inhibition above about 29%;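 also: 0% = wells stimulated with agonist and 100% = vehicle wells without agonist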
MDM2 E3 inh: MDM2-luciferase reporter signal enhancers, primary screen, MDM2 E3 ligase inhibitor project, cell-based, luminescence, 1536-well; cell-based MDM2 ubiquitination luciferase reporter, 2 h; 0 = plate control, 100 = twice control, blank-subtracted; signal enhancement, % at 5 µM; 0.11% of 210,000 active; AID 1230, 2008;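 active = signal enhancement of 30% or more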;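 also: luminescence tracks abundance of the self-degrading MDM2-luciferase fusion protein; higher signal means inhibition of MDM2 E3 ligase activity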
Target sequence (Q00987 whole entry, looked up, the tested form may be a part): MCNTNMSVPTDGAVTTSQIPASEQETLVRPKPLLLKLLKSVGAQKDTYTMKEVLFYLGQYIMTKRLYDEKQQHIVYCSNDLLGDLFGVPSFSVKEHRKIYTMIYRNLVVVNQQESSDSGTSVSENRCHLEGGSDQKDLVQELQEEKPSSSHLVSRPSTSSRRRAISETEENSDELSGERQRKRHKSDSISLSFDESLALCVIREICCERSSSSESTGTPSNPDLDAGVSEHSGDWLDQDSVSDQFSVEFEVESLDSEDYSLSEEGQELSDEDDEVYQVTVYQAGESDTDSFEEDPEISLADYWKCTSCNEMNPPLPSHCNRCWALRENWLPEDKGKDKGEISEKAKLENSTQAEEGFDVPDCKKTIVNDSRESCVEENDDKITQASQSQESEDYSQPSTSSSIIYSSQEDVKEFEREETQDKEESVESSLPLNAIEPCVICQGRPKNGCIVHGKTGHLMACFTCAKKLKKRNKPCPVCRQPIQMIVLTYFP
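Material: Stable MDM2–luciferase fusion reporter cells | Amount: 2000 cells seeded into each well | Dosing: One concentration, 5 µM, with 0.2% DMSO | Incubation: 4 h cell settling then 2 h compound exposure, 37 °C | Measured by: Luciferase luminescence | Read-out basis: % enhancement relative to plate controls after blank subtraction | Benchmarks: Control and blank well means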
S1P3 antagonist: S1P3 receptor antagonists, primary screen, cell-based. Sphingosine 1-phosphate receptor 3 (Homo sapiens), Q99500. AID 485, 2006. 0.27% of 170,000 active. CHO S1P3 NFAT-BLA reporter, FRET fluorescence, antagonist mode. inhibition, % at 4.98 µM;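 active = inhibition above the plate cutoff, the mean inhibition of test wells on that plate plus 3 SD, cut at about 28% in these data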;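 also: cells challenged with S1P at its EC80 of 0.8 µM; blue over green emission ratio from cleaved BLA substrate after 4 h stimulation; 0% = S1P-stimulated wells and 100% = unstimulated DMSO-only wells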
Numbers without * were called inactive; · = not tested or not shown.

SMILES	S1P4 agonist	Lmaj promast	S1P4 antag	MDM2 E3 inh	S1P3 antagonist
Cc1ccc(O)c(C2=NCCNC(C(F)(F)C(F)F)=C2)c1	1	-8	-11	8	·
CCOC(=O)c1c(C)[nH]c(C2=NNC(=Nc3cccc(Cl)c3)SC2)c1C	-1	39	8	-7	2
COc1ccc(C(NC(=O)c2cccnc2)c2cc(Cl)c3cccnc3c2O)cc1OC (stereo not given)	-3	98*	17	13	·
COc1ccc(CN2CCNC(=O)C2CC(=O)NCCCn2cccn2)c(OC)c1 (stereo not given)	-1	-7	2	5	-12
CC1(C)CC(=O)C2=C(C1)OC(N)=C(C#N)C21CCN(Cc2ccccc2)CC1	0	-3	14	-18	·
Cc1cc(N2CCN(C(c3ccccc3)c3ccccc3)CC2)n2ncnc2n1	1	0	-9	-13	-8
Cc1cccc(N(C(=O)c2nsc(Cl)c2Cl)C(C(=O)NC2CCCC2)c2ccc(O)cc2)c1C (stereo not given)	1	98*	11	-1	10
CCCc1cc(NCCCCO)n2c(nc3ccccc32)c1C#N	3	14	-3	2	·
Cc1nnc(Sc2cc(C(=O)NC3CC3)c3ccccc3n2)s1	0	·	-14	-4	3
CCN(CC)C(=O)C1CCN(Cc2cccc(OCc3ccccc3)c2)CC1	0	100*	-8	-6	8
CCN1CCN(c2nc3sc4c(c3c(=O)n2-c2ccc(OC)cc2)CCCCC4)CC1	0	98*	-8	-17	·
NS(=O)(=O)c1ccc(NC(=S)N2CCN(Cc3ccc4c(c3)OCO4)CC2)cc1	1	-3	8	-3	6
CC(NC(=O)c1ccccc1)C(c1cccs1)N1CCOCC1 (stereo not given)	0	-3	-3	-10	·
O=c1c2cc(N3CCOCC3)ccc2[nH]c(=S)n1Cc1ccccc1Cl	2	-1	-25	-3	-1
COc1cc2c(cc1OC)C(c1ccc(-c3cc(Cl)ccc3Cl)o1)=NCC2	1	40	9	-12	·
OC(CNCCC1C=Nc2ccccc21)Cn1c2ccc(Cl)cc2c2cc(Cl)ccc21 (stereo not given)	0	100*	-3	-4	-8
COc1cc(SC#N)ccc1N=Cc1c(C)[nH]n(-c2ccc(Cl)cc2)c1=O	-4	32	17	5	·
CC(OC(=O)C1=Cc2ccccc2OC1)C(=O)NC1CCCC1 (stereo not given)	-1	-2	-10	0	·
CCOC(=O)c1sc(NC(=O)c2sccc2C)cc1C	1	69*	3	-31	·
COc1ccc(C(=O)Nc2c3c(nn2-c2cccc(Cl)c2)CS(=O)C3)cc1 (stereo not given)	-1	98*	4	-4	-10
O=C(Oc1ccccc1)c1cccnc1Oc1ccccc1	0	·	10	-6	5
O=C1C(C2=NC(c3ccccn3)C3C(=O)N(c4ccccc4)C(=O)C23)=C(O)c2ccccc21 (stereo not given)	-2	·	-17	·	-5
CCCCCCCCCCOC(=O)C[N+](C)(C)C/C=C(/C)Cl	3	100*	-9	-13	-4
O=C(NNC(=O)C(c1ccccc1)c1ccccc1)c1ccccn1	2	99*	-12	-1	14
CCNc1nc(NC(C)C)nc(Oc2ccc(=O)n(C)n2)n1	1	0	-11	-9	-11
SMILES	S1P4 agonist	Lmaj promast	S1P4 antag	MDM2 E3 inh	S1P3 antagonist
CCN1CCCC1CNC(=O)c1cc2c(-c3cccc(OC)c3)nn(C)c2s1 (stereo not given)	-1	82*	-12	-20	-5
Cc1nc(C)c(Oc2cccc(C(F)(F)F)c2)c(=O)[nH]1	1	·	-14	-11	-1
CC(C)[C@H](NC(=O)c1ccc(Cl)c([N+](=O)[O-])c1)C(=O)NCc1ccc(Cl)cc1Cl	0	53*	-19	6	-4
Cc1ccc(OCc2ccc(Br)cc2)c([N+](=O)[O-])n1	1	0	-6	-15	4
CCN(CC)S(=O)(=O)c1cccc(NC(=O)c2cc3ccccc3o2)c1	1	81*	-8	-20	·
O=C(CSCc1ccccc1)Nc1ccc(S(=O)(=O)N2CCOCC2)cc1	0	0	-17	3	·
CCOCCCn1c(SCC(=O)/C(C#N)=C(\C)N)nc2ccccc2c1=O	4	23	-17	-2	-18
COc1ccccc1N1CCN(C(CNC(=O)c2ccc3c(c2)OCO3)c2cccnc2)CC1 (stereo not given)	3	94*	-14	-2	0
CC(C)(C)NC(=O)C(c1ccccn1)N(C(=O)c1csnn1)C1CCCC1 (stereo not given)	0	·	-13	·	3
Cc1ccc(N(CC(O)CN2CCCCC2)S(=O)(=O)c2ccccc2[N+](=O)[O-])cc1 (stereo not given)	0	99*	5	6	-1
COc1n[nH]c(C(=O)Nc2cc(Cl)ccc2Cl)c1[N+](=O)[O-]	2	89*	-1	6	-10
O=C(CNC(=O)c1ccc(F)cc1)N/N=C/c1cc(Br)ccc1OC(=O)/C=C/c1ccco1	0	·	-16	·	-6
CCN(C(C)=O)c1ccc(Oc2nc(OC)cc(OC)n2)cc1	1	-8	-4	-5	-5
COc1ccccc1N1CCN(C(c2ccccc2)c2nnnn2CCc2ccccc2)CC1 (stereo not given)	-2	64*	-4	-4	·
O=C(Nc1ccccc1N1CCN(c2ccc(F)cc2)CC1)C12CC3CC(CC(C3)C1)C2	5	100*	-3	-10	·
O=[N+]([O-])c1cc(CN2CCCC2)ccc1Sc1ccc(Cl)cc1	-2	95*	-1	0	-6
Cc1c(NC(=O)C(C)OC(=O)CCc2ccccc2)c(=O)n(-c2ccccc2)n1C (stereo not given)	1	54*	9	-2	-10
C=CCn1c(SCC(=O)c2cc(C)n(C(C)COC)c2C)nc2sc(C)c(C)c2c1=O (stereo not given)	2	19	-11	-7	-3
Cc1cc(OCCCn2ccnc2)cc(C(C)C)c1	1	78*	-14	-10	6
CCN(CC)CCn1c2ccccc2c2nc3ccc([N+](=O)[O-])cc3cc21	2	·	-38	-11	-8
CCCC(c1nnnn1CS(=O)(=O)c1ccc(C)cc1)N1CCN(CC)CC1 (stereo not given)	2	-2	12	-2	-15
CCC(=O)NC(c1ccc(OC)cc1)c1cc(Cl)c2cccnc2c1O (stereo not given)	0	98*	3	5	-6
